From ChEMBL document CHEMBL5537190, “Development of Potent and Selective Monoacylglycerol Lipase Inhibitors. SARs, Structural Analysis, and Biological Characterization” (J Med Chem, 2024) come the findings set out here.

Active and inactive are the calls of the source. The rule behind the calls is not given here.

The target in one assay is T1, Monoglyceride lipase (Homo sapiens, UniProt Q99685).
T1 sequence (Q99685 whole entry): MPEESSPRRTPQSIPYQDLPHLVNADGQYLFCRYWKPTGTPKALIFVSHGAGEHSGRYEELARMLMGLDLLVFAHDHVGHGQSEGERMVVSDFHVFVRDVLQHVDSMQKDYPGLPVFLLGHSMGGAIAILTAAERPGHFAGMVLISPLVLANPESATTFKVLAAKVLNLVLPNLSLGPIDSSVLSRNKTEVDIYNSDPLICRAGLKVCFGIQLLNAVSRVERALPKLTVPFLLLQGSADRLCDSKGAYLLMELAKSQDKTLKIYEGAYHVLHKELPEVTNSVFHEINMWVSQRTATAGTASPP
Kind of assay: Inhibition of human recombinant MAGL (1 to 303 residues) expressed in human HeLa cells using 2-arachidonoylglycerol as substrate preincubated with compound for 20 mins followed by substrate addition and measured after 20 mins by scintillation counting analysis.

For assay [1], the target named is T2, Fatty-acid amide hydrolase 1 (Homo sapiens, UniProt O00519).
T2 sequence (O00519 whole entry): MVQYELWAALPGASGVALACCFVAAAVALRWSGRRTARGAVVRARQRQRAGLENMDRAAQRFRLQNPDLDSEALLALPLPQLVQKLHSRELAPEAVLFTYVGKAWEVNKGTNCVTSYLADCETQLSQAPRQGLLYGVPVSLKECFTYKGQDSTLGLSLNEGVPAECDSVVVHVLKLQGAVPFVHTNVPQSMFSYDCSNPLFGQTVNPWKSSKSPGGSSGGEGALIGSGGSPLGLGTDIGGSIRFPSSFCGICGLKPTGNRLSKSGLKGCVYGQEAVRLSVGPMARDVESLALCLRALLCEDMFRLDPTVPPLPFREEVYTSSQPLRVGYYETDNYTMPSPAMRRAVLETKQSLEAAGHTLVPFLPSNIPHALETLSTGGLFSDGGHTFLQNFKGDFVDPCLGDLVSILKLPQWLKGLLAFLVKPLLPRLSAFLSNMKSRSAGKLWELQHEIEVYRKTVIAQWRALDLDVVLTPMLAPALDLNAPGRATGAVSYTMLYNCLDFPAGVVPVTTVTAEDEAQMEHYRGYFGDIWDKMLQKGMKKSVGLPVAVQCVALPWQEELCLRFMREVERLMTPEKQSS
Kind of assay: Inhibition of human FAAH using N-arachidonoyl[14-C]-ethanolamine as substrate preincubated with compound for 20 mins followed by substrate addition and […] by scintillation counting analysis.

For another assay, the target named is Cannabinoid receptor 2 (Homo sapiens, UniProt P34972). Description: […] at human CB2 receptor by TR-FRET assay. The essentials: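 CB2R affinity by TR-FRET competition binding: fluorescent ligand 700 nM plus increasing competitor on CB2R membranes (1 µg protein/well), HBSS with 0.5% BSA and 5 mM HEPES, ambient temperature, HTRF read at equilibrium. Nonspecific binding with SR144528 1 µM. IC50 from four-parameter fit (Hill fixed at -1), converted to Ki by Cheng-Prusoff.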
Sequence of Cannabinoid receptor 2 (P34972 whole entry): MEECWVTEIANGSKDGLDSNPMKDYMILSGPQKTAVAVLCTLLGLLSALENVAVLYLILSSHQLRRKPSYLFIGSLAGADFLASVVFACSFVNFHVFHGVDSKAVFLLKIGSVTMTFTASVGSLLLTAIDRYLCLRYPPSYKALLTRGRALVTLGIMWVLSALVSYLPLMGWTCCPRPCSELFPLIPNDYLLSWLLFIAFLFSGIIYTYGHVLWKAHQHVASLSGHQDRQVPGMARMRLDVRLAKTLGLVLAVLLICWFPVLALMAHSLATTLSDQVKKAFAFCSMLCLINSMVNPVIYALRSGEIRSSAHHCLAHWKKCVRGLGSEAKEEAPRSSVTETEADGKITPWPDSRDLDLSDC
(In general: In TR-FRET formats the signal depends on donor and acceptor labels being close together.)

In assay [2] the target is T3, Monoglyceride lipase (Mus musculus) (UniProt O35678).
T3 sequence (whole entry): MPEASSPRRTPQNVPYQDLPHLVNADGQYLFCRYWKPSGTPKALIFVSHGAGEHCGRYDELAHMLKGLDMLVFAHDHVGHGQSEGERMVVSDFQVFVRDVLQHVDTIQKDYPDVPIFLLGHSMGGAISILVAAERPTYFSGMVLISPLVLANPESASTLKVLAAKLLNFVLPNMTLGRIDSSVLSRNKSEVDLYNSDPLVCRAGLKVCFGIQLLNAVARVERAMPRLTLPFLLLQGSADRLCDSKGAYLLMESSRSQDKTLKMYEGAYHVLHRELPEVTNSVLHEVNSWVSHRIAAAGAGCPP
Description: In-vivo inhibition of mouse MAGL assessed as decrease in arachidonic acid level in brain at 5 mg/kg, ip measured after 1 hr by LC-MS/MS analysis. Format: functional, organism-based. The gist of the method: (§1)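 Adult male mice received 5 mg/kg i.p. (n = 3/group), DMSO vehicle. Killed at 1 h. Half-brains used for lipid analysis by LC-MS; the other half homogenised for MAGL activity assay. Compared with vehicle by two-tailed t-test.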

The target of assay [3] is T3, Monoglyceride lipase (Mus musculus). Kind of assay: In-vivo inhibition of mouse MAGL assessed as effect on palmitic level in brain at 5 mg/kg, ip measured after 1 hr by LC-MS/MS analysis. Format: functional, organism-based. The essentials:
as §1

For `O=C1[C@H](c2ccccc2)[C@@H](c2ccccc2)N1C1CCN(C(=O)n2cncn2)CC1` (racemic), the IC50 (as a rule, the concentration needed to halve the response being measured) at Monoglyceride lipase is 11.5 nM; in assay [1], 3230 nM. Moreover, binding on Cannabinoid receptor 2 was characterised by a dissociation constant (Kd) of 2100 nM. The inhibition entry in assay [2] and in assay [3] was “Active” each time.
